Screening data from PubChem BioAssay.
D1 mod = D1 CRE-luciferase signal change, two-sided – cell-based, HEK293 D1, dopamine EC30, D1 allosteric modulator project, primary screen. D(1A) dopamine receptor (Homo sapiens), P21728. dopamine EC30 potentiation; actives deviate in either direction. B-score at 10 µM. hit rate 5.9% among 58,000;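 active = luminescence count or its row- and column-corrected plate score outside the 99.7% band of the plate's sample wells, on either side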
M1 agonist = M1 muscarinic receptor agonists, primary screen, CHO-M1 cells, Fluo-4 calcium, agonist mode; Muscarinic acetylcholine receptor M1; Fluo-4 calcium fluorescence; stronger effect = higher value; B-score at 10 µM; hit rate 3% among 64,000;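 active = fluorescence rise, raw or as B-score row- and column-corrected plate score, outside the 99.7% band of its plate's samples, either direction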
SF1 activator = activators of human SF-1, primary screen, cell-based, CHO-K1, Gal4-SF-1 LBD, luciferase luminescence; Steroidogenic factor 1 (Homo sapiens), Q13285; CHO-K1 Gal4-SF-1 LBD luciferase reporter; % increase over DMSO SF-1-specific signal; activation, % at 10 µM; hit rate 1.9% among 65,000;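 active = activation above the mean activation of all tested compounds plus 3 SD, cut at about 50% in these data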
Target sequence (Q13285 whole entry, looked up, the tested form may be a part): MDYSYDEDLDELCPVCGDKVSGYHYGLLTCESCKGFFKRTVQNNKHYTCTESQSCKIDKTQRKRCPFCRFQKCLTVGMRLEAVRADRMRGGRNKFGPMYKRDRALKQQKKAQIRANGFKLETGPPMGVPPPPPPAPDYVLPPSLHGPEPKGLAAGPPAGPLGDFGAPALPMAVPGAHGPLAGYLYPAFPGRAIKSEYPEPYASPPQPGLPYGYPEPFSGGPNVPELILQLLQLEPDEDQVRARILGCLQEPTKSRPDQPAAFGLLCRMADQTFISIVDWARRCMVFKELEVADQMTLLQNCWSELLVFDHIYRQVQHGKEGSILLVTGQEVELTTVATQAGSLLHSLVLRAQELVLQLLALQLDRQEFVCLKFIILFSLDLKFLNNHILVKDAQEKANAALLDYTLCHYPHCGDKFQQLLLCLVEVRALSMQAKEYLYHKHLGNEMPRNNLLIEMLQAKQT
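Test system: CHO-K1 cells co-transfected with Gal4 DBD–human SF-1 LBD, 5xGal4 luciferase reporter. Quantity: 4,000 cells per well. Compound: 10 µM only. Incubation: compound added 1 h post-seeding, 20 h exposure at 37 °C, 5% CO2. Detection: SteadyLite luciferase luminescence. Replication: one test per compound.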
RORa activator = activators of orphan receptor RORA, primary screen, cell-based, luminescence | Nuclear receptor ROR-alpha (Homo sapiens), P35398 | CHO-K1 Gal4-RORA LBD luciferase reporter; percent increase over mock-subtracted basal signal | activation, % at 10 µM | hit rate 1.5% among 65,000;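 active = activation above the mean of all tested compounds plus 3 SD, cut at about 49% in these data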;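 note: 0% = DMSO-treated RORA cells and 100% = added signal equal to DMSO minus mock-transfected cells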
Htt clearance = clearance of mutant huntingtin inclusions, primary screen, imaging, HeLa Exon1htt(103Q)mCFP, confocal imaging; inhibition, % at 1.5 µM; aggregate imaging; zero = plate's median compound well; hit rate 0.42% among 47,000; AID 853, 2007;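 active = inhibition of aggregate fluorescence above about 70%, also judged a hit by eye on the cell image, limit read from the data, passing the limit was not always enough; inconclusive = no rule stated for this call; inactive = not judged a hit on image review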;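 note: cells exposed to compound for three days before fixation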
M1 antag = antagonists of rat M1 muscarinic receptor; CHO-M1 cells, Fluo-4 calcium, ACh EC80 antagonist mode; stronger effect = lower value; B-score at 10 µM; hit rate 3.4% among 64,000; AID 628, 2007;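 active = calcium fluorescence response, raw or row-and-column corrected B-score, differing from the plate sample mean either way at a set confidence level, mostly lower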
D1 PAM confirm = D1 receptor positive allosteric modulators, retest, confirmation, cell-based, HEK293 D1, CRE-luciferase, duplicate | shares compounds with D1 mod | dopamine EC30 potentiation; stronger effect = higher value | luminescence at 10 µM | hit rate 88% among 2,200;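 active = luminescence in either of two replicates above the same-plate mean plus 3 SD of the low-dose dopamine control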
D1 ag no DA = D1 receptor agonism without dopamine, confirmation, mechanism study for D1 allosteric modulator project, cell-based, HEK293 D1, CRE-luciferase, secondary assay 1; AID 646, 2007; luminescence at 10 µM; hit rate 0.8% among 1,900; shares compounds with D1 mod; luminescence, no dopamine; stronger effect = higher value; in the data active = luminescence above about 3900
Isoprot counter = alters isoproterenol CRE-luciferase response in HEK293 cells. calls only at 10 µM. shares compounds with D1 mod. HEK293 D1 CRE-luciferase, isoproterenol EC30 counter-screen. hit rate 63% among 2,200;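 active = luminescence in either replicate above plate mean of wells with a partly effective reference agonist dose plus 3 SD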;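 note: isoproterenol raises cAMP through native beta-adrenoceptor Gs so signal bypasses D1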
Active calls of the source: *; i = inactive; ? = inconclusive; . = not tested or not shown; + = active, no number. Only some compounds are listed: those with a hit (about 11% of all), similar ones and a draw of the others.

SMILES	D1 mod	M1 agonist	SF1 activator	RORa activator	Htt clearance	M1 antag	D1 PAM confirm	D1 ag no DA	Isoprot counter
C/C=C/CSc1nc2c(c(=O)[nH]c(=O)n2C)n1C(C)C	6*	-0.25	12	-13	.	-0.54	12796*	1768	+
COc1ccc(S(=O)(=O)Nc2ccc(S(=O)(=O)Nc3nc(C)cc(C)n3)cc2)cc1OC	0.28	-0.42	2	-14	.	-0.12	.	.	.
CCOc1ccc(-c2nc(S(=O)(=O)c3ccccc3)c(NCc3cccnc3)o2)cc1	5.7*	-0.18	-14	-7	-10	-0.58	8380*	1552	+
N#CCSc1nnc(-c2ccccc2)c(-c2ccccc2)n1	1.4	-1.7	-4	-2	.	0.16	.	.	.
CC(C)CSc1nc2c(c(=O)[nH]c(=O)n2C)n1CCc1ccccc1	19*	0.4	-7	-16	-17	0.5	14104*	1444	+
CCOC(=O)c1sc2nc(N3CCOCC3)c3c(c2c1N)CC(C)(C)N(C)C3	3.1*	1.3	6	-9	2	-1.1	12684*	1612	+
COc1cc(OC)cc(C(=O)NCCN2CCOCC2)c1	-1.1	-0.72	-5	7	.	1.4	.	.	.
O=C1COc2ccc(C(=O)c3ccccc3)cc2CN1	4.7*	-1.2	9	15	8	-0.13	5740*	1572	i
Cc1c(Cc2ccc3c(c2)OCO3)sc(NC(=O)C(C)(C)C)c1C#N	.	.	.	.	6	.	.	.	.
CC1(C)Cc2c(sc3c2c(=N)n(Cc2ccco2)c(=O)n3Cc2ccc(Cl)cc2)CO1	25*	0.0031	18	-23	.	-0.048	24660*	1604	+
Cc1c(NC(=O)c2cc3nc(-c4ccc(Cl)cc4)cc(C(F)(F)F)n3n2)c(=O)n(-c2ccccc2)n1C	.	.	.	.	-71	.	.	.	.
CC(=O)c1cc(C#N)c(SCc2ccncc2)nc1C	5.6*	-1.9	0	-2	.	-0.49	8540*	1916	i
CC1CN(c2ccccc2)C(=O)CS1 (stereo unspecified)	0.29	-0.59	30	6	2	-1.1	.	.	.
Cc1ccc(C(=O)N2CCCC(c3nc4c(nnn4Cc4ccccc4)c(=O)[nH]3)C2)cc1 (stereo unspecified)	3.4*	0.12	8	6	0	0.065	9432*	.	+
C=CCN=C(NC#N)SCc1ccccc1Cl	7.4*	-0.54	-12	-9	-31	-0.36	8148*	.	i
Clc1cccc2sc(-c3nnc(-c4ccccc4)o3)c(Cl)c12	.	.	.	.	48	.	.	.	.
CCOC(=O)CN=C1CC(C)(C)CC2=C1Sc1ncnc(N(C)C)c1N2	5.4*	8.2*	4	2	-17	-1.4	10372*	1464	+
CC(C)Nc1nc(C#N)nc(NC(C)C)n1	11*	0.059	8	-15	-47	0.36	12292*	.	+
CCCCCn1c(Sc2ncccn2)nc2c1c(=O)[nH]c(=O)n2C	20*	0.42	4	4	40	1.1	25988*	1676	+
COc1ccc(-c2nc(CSCC(=O)N3CCc4ccccc4C3)c(C)o2)cc1OC	7.8*	-0.14	0	-4	.	-0.043	7660	1528	+
COc1ccc(S(=O)(=O)N2CCc3ccccc32)cc1C(=O)OCc1nnc(-c2ccccc2)o1	3.2*	-0.22	4	-20	-16	1.7	7576*	1476	+
Cc1cc(C)cc(NC(=O)CSc2nnc(-c3ccccc3Br)o2)c1	-0.21	-0.56	-5	-11	-21	0.46	.	.	.
